Drawing on ChEMBL document CHEMBL3585272, “Syntheses and Antibacterial Activity of N-Acylated Ciprofloxacin Derivatives Based on the Trimethyl Lock” (ACS Med Chem Lett, 2015), this text covers zone of inhibition and MIC for one molecule.

Usually MIC stands for the smallest concentration in the dilution series that meets the test's criterion for growth inhibition. A lower MIC goes with greater potency.

Assay [1] concerns Pseudomonas aeruginosa. In words: microbe, parasite or virus in culture. Conditions: K799, 24 h, read-out: DIZ.
In assay [2] the test system is Acinetobacter baumannii. In words: microbe, parasite or virus in culture. The note with it: ATCC 17961, 24 h, read-out: DIZ.
The subject of assay [3] is Staphylococcus aureus. In words: Antibacterial activity against Staphylococcus aureus SG511 at 5 ug/ml incubated for 24 hrs at 37 degC by agar diffusion assay. Conditions: SG511, 24 h, read-out: DIZ.
The subject of assay [4] is Mycolicibacterium vaccae. In words: Antibacterial activity against Mycobacterium vaccae IMET10670 at 5 ug/ml incubated for 44 hrs at 37 degC by agar diffusion assay. It is filed as functional. Conditions: IMET10670, 44 h, read-out: DIZ. The gist of the method:
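Agar well diffusion with the sample in H2O at 5 μg/mL. 50 μL was added to 9 mm wells in nutrient or Mueller Hinton II agar. Plates were incubated at 37 °C for 24 h, or 44 h for M. vaccae, and inhibition zones were read.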
For orientation: In agar diffusion tests the substance spreads into inoculated agar from a disc or well.

Assay [5] deals with Pseudomonas aeruginosa. In words: Antibacterial activity against wild type Pseudomonas aeruginosa K799 by broth microdilution method. It is filed as functional. The gist of the method:
(§1)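 Broth microdilution in Mueller-Hinton broth No.2 (MHII) following CLSI guidelines. The MIC (μM) was read by visual end point. Each compound was tested in triplicate.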

In assay [6] the test system is Bacillus subtilis. Nature of the assay: Antibacterial activity against Bacillus subtilis ATCC 6633 by broth microdilution method. It is filed as functional. The gist of the method:
as §1
On the technique in general: Broth dilution looks for growth in wells or tubes with falling amounts of substance.

In assay [7] the test system is Bacillus subtilis. In words: microbe, parasite or virus in culture. Conditions: ATCC 6633, 24 h, read-out: DIZ.
For assay [8], the system named is Pseudomonas aeruginosa. Nature of the assay: microbe, parasite or virus in culture. The note with it: K799/61, 24 h, read-out: DIZ.
In assay [9] the test system is Micrococcus luteus. Nature of the assay: Antibacterial activity against Micrococcus luteus ATCC 10240 by broth microdilution method. The class given is functional. The gist of the method:
as §1

Assay [10] deals with Escherichia coli. Nature of the assay: Antibacterial activity against Escherichia coli DC2 by broth microdilution method. The class given is functional. The gist of the method:
as §1

Assay [11] deals with Micrococcus luteus. Nature of the assay: Antibacterial activity against Micrococcus luteus ATCC 10240 at 5 ug/ml incubated for 24 hrs at 37 degC by agar diffusion assay. Conditions: ATCC 10240, 24 h, read-out: DIZ. It is filed as functional. The gist of the method: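 Agar well diffusion: the drug was dissolved in water and added to 9 mm wells cut in Standard I Nutrient Agar or Mueller Hinton II agar seeded with the strain. Inhibition zone diameters were read after 24 h at 37 °C. Zones were scored as very unclear where the zone boundary was indistinct.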

The subject of assay [12] is Bacillus subtilis. Nature of the assay: microbe, parasite or virus in culture. Conditions: ATCC 6633, 24 h, read-out: DIZ. The source holds these as a separate data set.
The test system of assay [13] is Acinetobacter baumannii. Nature of the assay: Antibacterial activity against Acinetobacter baumannii ATCC 17961 by broth microdilution method. It is filed as functional. The gist of the method:
as §1

The subject of assay [14] is Pseudomonas aeruginosa. In words: microbe, parasite or virus in culture. Conditions: K799/61, 24 h, read-out: DIZ. The source holds these as a separate data set.
In assay [15] the test system is Acinetobacter baumannii. Nature of the assay: microbe, parasite or virus in culture. Conditions: ATCC 17961, 24 h, read-out: DIZ. The source holds these as a separate data set.
The subject of assay [16] is Staphylococcus aureus. In words: Antibacterial activity against Staphylococcus aureus SG511 by broth microdilution method. It is filed as functional. The gist of the method:
as §1

The test system of assay [17] is Mycolicibacterium vaccae. Nature of the assay: Antibacterial activity against Mycobacterium vaccae IMET10670 by broth microdilution method. It is filed as functional. The gist of the method:
as §1

The subject of assay [18] is Escherichia coli. Nature of the assay: Antibacterial activity against Escherichia coli DC0 at 5 ug/ml incubated for 24 hrs at 37 degC by agar diffusion assay. Conditions: DC0, 24 h, read-out: DIZ.
In assay [19] the test system is Escherichia coli. In words: Antibacterial activity against Escherichia coli DC0 by broth microdilution method. The class given is functional. The gist of the method:
as §1

In assay [20] the test system is Pseudomonas aeruginosa. Nature of the assay: Antibacterial activity against Pseudomonas aeruginosa K799/61 by broth microdilution method. The class given is functional. The gist of the method: as §1

Values after ≈ are worked out from the molar mass of the structure shown.

For the molecule `O=C(O)c1cn(C2CC2)c2cc(N3CCNCC3)c(F)cc2c1=O` [CIPROFLOXACIN], the zone of inhibition at 1.66 µg/mL in the assay on Pseudomonas aeruginosa [1] was found to be 15 mm; in the assay on Bacillus subtilis [7], 20 mm; in the assay on Pseudomonas aeruginosa [8], 24 mm; with Bacillus subtilis [12], 24 mm; with Pseudomonas aeruginosa [14] it was 19 mm. For the same molecule, the zone of inhibition at 5 µg/mL with Acinetobacter baumannii [2] was 21 mm; in the assay on Staphylococcus aureus [3] it was 21 mm; in the assay with Mycolicibacterium vaccae [4], 23 mm; in the assay with Micrococcus luteus [11] it was 0 mm; with Acinetobacter baumannii [15], 18 mm; in the assay with Escherichia coli [18] it was 18 mm. For the same molecule, the MIC against Pseudomonas aeruginosa [5] turned out to be 0.47 µM (≈ 0.156 µg/mL); in the assay on Bacillus subtilis [6], 0.03 µM (≈ 0.00994 µg/mL); in the assay on Micrococcus luteus [9], 8 µM (≈ 2.65 µg/mL); against Escherichia coli [10] it was 0.24 µM (≈ 0.0795 µg/mL); against Acinetobacter baumannii [13], 0.24 µM (≈ 0.0795 µg/mL); in the assay with Staphylococcus aureus [16], 0.47 µM (≈ 0.156 µg/mL). In addition, the MIC against Mycolicibacterium vaccae [17] is 0.47 µM (≈ 0.156 µg/mL); against Escherichia coli [19], 0.47 µM (≈ 0.156 µg/mL); with Pseudomonas aeruginosa [20] it was 0.24 µM (≈ 0.0795 µg/mL).
